Screens: PubChem BioAssay, several laboratories
A selection: hits, their analogues and other compounds. The true share with any hit is near 4%.
TAAR1 ag: agonists of human TAAR1; Q96RJ0; CHO RD-HGA16 TAAR1, Fluo-8 calcium fluorescence; vehicle wells 0%, saturating PEA agonist 100%; activation, % at 3 µM; 360,000 tested, 0.99% active; AID 624467;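 active = activation above the mean activation of all test compounds in the run plus 3 SD, cut at about 38% in these data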
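System: CHO RD-HGA16 cells carrying human TAAR1 plus Gα16; Incubation: 17-24 h seeding, 75 min 37 °C dye, 30 min RT; Measured by: Fluo-8 fluorescence, 5 s baseline then 140 s kinetic read; Control set: DMSO and PEA EC100; Replication: single well for each compound.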
OX1R antag-1: OX1R (human) antagonism; 330,000 tested, 1.8% active; O43613; OX1R-expressing cells, FRET antagonist read-out; inhibition, % at 6.6 µM; in the data active = inhibition mostly above about 38%, no sharp cut-off; inactive = mostly below about 40%;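 note: 0% = agonist challenge alone and 100% = reference antagonist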
TAAR1 antagonist: human TAAR1 antagonism. CHO RD-HGA16 TAAR1, Fluo-8 calcium fluorescence, antagonist. Q96RJ0. inhibition, % at 3 µM. 360,000 tested, 1.5% active;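 active = inhibition above a per-plate cutoff, the mean inhibition of test compounds on that plate plus 3 SD, cut at about 49% in these data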;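 note: 0% = DMSO plus EC80 beta-PEA response and 100% = DMSO alone without agonist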
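Assay system: RD-HGA16 CHO cells with stable hTAAR1 and Gα16 / Reagent: EC80 β-phenethylamine stimulus / Doses: 3 µM, single point / Timing: dye loading 75 min at 37 °C, then 30 min room temperature / Measured by: Fluo-8 intracellular calcium dye fluorescence, real-time kinetic reads / Controls: vehicle wells and EC80 agonist wells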
OX1R antag-2: human HCRTR1 antagonism; O43613; CHO/OX1R cells, Fluo-8 calcium fluorescence, orexin A; inhibition, % at 5 µM; 330,000 tested, 0.43% active;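 active = inhibition above its plate's threshold, mean inhibition of all tested compounds on the plate plus 3 SD, cut at about 37% in these data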;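 note: 0% = orexin A challenge wells and 100% = SB-334867-A antagonist wells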
CHO parental Ca: signal in parental CHO cells, OX1R antagonist counter-screen; parental CHO-K1, ATP-induced calcium, Fluo-8 fluorescence; inhibition, % at 5.6 µM; 330,000 tested, 0.63% active;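 active = inhibition above that plate's mean sample inhibition plus 3 SD, cut at about 26% in these data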;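 note: 0% = ATP-challenged DMSO wells and 100% = DMSO wells without ATP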
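Material: parental CHO cells / Compound: single nominal dose of 5.6 µM per compound / Signal: Fluo-8 fluorescence / Replicates: singlicate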
NTR1 agonist: activates human neurotensin receptor 1. P30989. NTR1-U2OS beta-arrestin-GFP spot imaging, agonist mode. activation, % at 20 µM. 330,000 tested, 0.17% active. AID 493036;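 active = activation at or above 40% of the spot to cytoplasm intensity ratio, with at least 20 cells analyzed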;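 note: 0% = DMSO without peptide and 100% = 100 nM NTR1 peptide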
Target sequence (P30989 whole entry, looked up): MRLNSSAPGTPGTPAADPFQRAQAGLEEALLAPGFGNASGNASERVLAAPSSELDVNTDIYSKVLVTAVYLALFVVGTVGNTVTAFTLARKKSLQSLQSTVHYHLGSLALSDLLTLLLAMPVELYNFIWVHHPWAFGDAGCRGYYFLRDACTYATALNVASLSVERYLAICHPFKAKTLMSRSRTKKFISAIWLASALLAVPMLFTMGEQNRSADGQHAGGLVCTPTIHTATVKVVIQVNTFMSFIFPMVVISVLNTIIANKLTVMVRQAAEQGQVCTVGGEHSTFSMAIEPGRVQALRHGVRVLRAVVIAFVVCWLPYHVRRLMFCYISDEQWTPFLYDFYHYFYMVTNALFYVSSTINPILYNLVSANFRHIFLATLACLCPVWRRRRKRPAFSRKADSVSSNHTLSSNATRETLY
An asterisk follows results filed as active; nt = not tested or not shown.

SMILES	TAAR1 ag	OX1R antag-1	TAAR1 antagonist	OX1R antag-2	CHO parental Ca	NTR1 agonist
COc1ccc2oc(=O)c(C(=O)OCc3ccccc3)cc2c1	1	7	-7	-41	-13	0
O=C(CSc1nc2ccccc2s1)NC(=O)NCc1ccco1	3	18	-10	-18	-14	0
O=C(N/N=C/c1c[nH]c2ccc(Br)cc12)c1ccc2c(c1)OCO2	2	69*	6	0	-9	8
COc1ccc(-c2nc(N3CCCCCC3)sc2C(=O)c2ccccc2)cc1	42*	39	80*	56*	36*	5
O=C1N=C(N2CCOCC2)S/C1=C\c1ccncc1	2	39*	-30	0	3	0
CCOc1nc(-c2ccccc2)ncc1Oc1ccccc1	1	8	-20	-20	-11	7
O=C(O)CCC(=O)Nc1nnc(C(F)(F)F)s1	-1	7	6	-13	-2	-2
Cc1nn(-c2ccccc2)c2c1C(O)n1c(nc3ccccc31)S2 (stereo not given)	17	21	50*	-21	-18	2
CC(=O)N(C1=C(Cl)C(=O)c2ccccc2C1=O)C1CCCCC1	42*	71*	40	22	38*	13
CCC1CCCCN1S(=O)(=O)c1ccc(S(=O)(=O)N(Cc2cccs2)C2CC2)cc1 (stereo not given)	1	29	-9	54*	25	0
COCOCCn1cc(CN2CCS(=O)(=O)N(Cc3ccc(-c4ccc(Cl)nc4)cc3)C(CC(C)C)C2=O)nn1 (stereo not given)	12	nt	49*	nt	nt	nt
COC(=O)[C@]12C[C@H](CC(=O)NCCCN3CCCC3=O)C(=O)N(Cc3ccccc3)C1=C[C@H](C(C)C)O[C@@H]2C1CC1	1	nt	0	nt	nt	nt
COc1cc(NC(=O)[C@@H](Cc2ccccc2)NC(=O)[C@H]2O[C@@H](n3ccc(=O)[nH]c3=O)[C@H](O)[C@@H]2O)cc(OC)c1OC	0	nt	-4	nt	nt	nt
COc1ccc(-c2cc(NC=O)c3ncc(-c4ccc(C(C)=O)cc4)n3c2)cc1OC	8	nt	26	nt	nt	nt
Cn1c(CSCc2ccc(F)cc2)nnc1SCC(=O)Nc1nccs1	20	12	35	-16	-9	-1
NCCc1ccn[nH]1	40*	4	-10	-2	3	4
Cn1c2ccccc2c2c(=O)oc3ccccc3c21	1	61*	-22	25	-6	4
CCN(CC(=O)Nc1c(F)cccc1F)C(=O)CSc1nnc(-c2ccco2)n1CC	1	17	-13	2	-10	1
O=C1c2ccccc2C(Nc2ccccc2)N1c1ccc(Cl)cn1 (stereo not given)	-2	nt	18	nt	nt	nt
Cc1ccccc1OCC(=O)Nc1ccc(N2CCN(C(=O)c3ccco3)CC2)cc1	16	11	60*	2	-5	2
O=C(c1ccccc1)C1CCN(C(=O)C2CCC(=O)N(Cc3ccccc3F)C2)CC1 (stereo not given)	0	27	10	-17	-23	2
CC(c1ccco1)N(C(=O)c1ccccc1NS(=O)(=O)c1cccc([N+](=O)[O-])c1)c1ccccn1 (stereo not given)	nt	63*	nt	-31	0	4
CCc1ccc(NC(=O)c2cc3c(C)nc4ccccc4c3o2)cc1	3	60*	-5	-20	-33	12
COc1ccc(C(=O)NNC(=S)Nc2ccccc2)cc1	0	24	-26	6	9	0
CC(=O)c1cnc2c(-c3ccccc3)c(C(F)(F)F)nn2c1C	13	18	-1	-19	12	5
CN1CCN(C(=O)c2cc([N+](=O)[O-])cc([N+](=O)[O-])c2)CC1	1	63*	-8	-12	10	1
CCOC(=O)C1CCCN(CCC(=O)Nc2cc(OC)ccc2OC)C1 (stereo not given)	7	11	-12	-31	-10	1
NC(=O)c1ccsc1NC(=O)COC(=O)c1cc(Cl)ccc1O	17	12	43	-11	-10	2
CCc1ccc2[nH]c3nc(N/N=C/c4ccc(O)cc4O)nnc3c2c1	3	74*	17	-2	-13	4
O=[N+]([O-])c1ccc2nc(-c3ccc(Cl)cc3)n(OCc3ccccc3)c2c1	39*	15	18	-5	-11	11
